# Laboratory results reported in ChEMBL document CHEMBL4145534, “Computer-aided insights into receptor-ligand interaction for novel 5-arylhydantoin derivatives as serotonin 5-HT7 receptor agents with antidepressant activity” (Eur J Med Chem, 2018).
# How the values were obtained:
# [1] = molecular target: 5-hydroxytryptamine receptor 7 (Homo sapiens, UniProt P34969); test: Displacement of [3H]-5-CT from human 5HT7BR expressed in HEK293 cell membranes after 1 hr by Microbeta scintillation counting method
# [2] = molecular target: T1, 5-hydroxytryptamine receptor 1A (Homo sapiens, UniProt P08908); test: Displacement of [3H]-8-OH-DPAT from human 5HT1AR expressed in HEK293 cell membranes after 1 hr by Microbeta scintillation counting method
# T1 sequence (P08908 whole entry): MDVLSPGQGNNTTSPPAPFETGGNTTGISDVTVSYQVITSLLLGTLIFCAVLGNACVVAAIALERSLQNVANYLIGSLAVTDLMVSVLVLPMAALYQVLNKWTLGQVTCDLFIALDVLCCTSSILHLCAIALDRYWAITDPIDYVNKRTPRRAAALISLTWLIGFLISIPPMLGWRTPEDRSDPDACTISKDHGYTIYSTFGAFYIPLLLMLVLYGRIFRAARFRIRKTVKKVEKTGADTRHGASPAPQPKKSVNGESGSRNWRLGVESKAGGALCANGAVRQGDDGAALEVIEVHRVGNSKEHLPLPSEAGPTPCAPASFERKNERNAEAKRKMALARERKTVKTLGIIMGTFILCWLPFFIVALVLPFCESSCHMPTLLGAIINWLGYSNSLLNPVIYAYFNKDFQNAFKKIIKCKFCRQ
# [3] = molecular target: T2, Adrenergic receptor alpha-2 (Rattus norvegicus, UniProt P22086+P19328+P22909); test: Displacement of [3H]-clonidine from alpha2-adrenergic receptor in rat brain cortex after 30 mins by Microbeta scintillation counting method
# T2 sequence (P22086 whole entry): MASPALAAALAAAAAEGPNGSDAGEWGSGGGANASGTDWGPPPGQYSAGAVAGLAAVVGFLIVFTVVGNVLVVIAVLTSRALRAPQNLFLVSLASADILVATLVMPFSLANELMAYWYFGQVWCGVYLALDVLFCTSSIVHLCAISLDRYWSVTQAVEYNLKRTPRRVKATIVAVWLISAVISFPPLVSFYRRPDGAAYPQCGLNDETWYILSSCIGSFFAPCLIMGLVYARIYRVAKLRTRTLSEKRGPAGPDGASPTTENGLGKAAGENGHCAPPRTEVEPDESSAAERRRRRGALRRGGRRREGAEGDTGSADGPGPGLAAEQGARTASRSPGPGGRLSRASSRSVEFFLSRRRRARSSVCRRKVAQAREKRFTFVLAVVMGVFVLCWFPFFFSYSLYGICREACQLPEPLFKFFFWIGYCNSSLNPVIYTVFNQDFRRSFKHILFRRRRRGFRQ
# T2 sequence (P19328 whole entry): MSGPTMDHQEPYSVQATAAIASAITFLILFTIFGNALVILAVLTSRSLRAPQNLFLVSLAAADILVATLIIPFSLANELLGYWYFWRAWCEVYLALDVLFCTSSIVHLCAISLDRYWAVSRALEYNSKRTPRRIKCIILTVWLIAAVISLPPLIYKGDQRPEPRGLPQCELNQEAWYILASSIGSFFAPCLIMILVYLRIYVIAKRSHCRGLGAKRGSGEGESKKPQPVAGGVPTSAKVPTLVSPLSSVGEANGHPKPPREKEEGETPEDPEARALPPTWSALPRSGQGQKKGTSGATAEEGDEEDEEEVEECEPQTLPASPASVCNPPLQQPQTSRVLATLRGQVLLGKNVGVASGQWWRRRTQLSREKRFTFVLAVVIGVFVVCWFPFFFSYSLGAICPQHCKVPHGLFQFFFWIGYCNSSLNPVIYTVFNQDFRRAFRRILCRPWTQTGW
# T2 sequence (P22909 whole entry): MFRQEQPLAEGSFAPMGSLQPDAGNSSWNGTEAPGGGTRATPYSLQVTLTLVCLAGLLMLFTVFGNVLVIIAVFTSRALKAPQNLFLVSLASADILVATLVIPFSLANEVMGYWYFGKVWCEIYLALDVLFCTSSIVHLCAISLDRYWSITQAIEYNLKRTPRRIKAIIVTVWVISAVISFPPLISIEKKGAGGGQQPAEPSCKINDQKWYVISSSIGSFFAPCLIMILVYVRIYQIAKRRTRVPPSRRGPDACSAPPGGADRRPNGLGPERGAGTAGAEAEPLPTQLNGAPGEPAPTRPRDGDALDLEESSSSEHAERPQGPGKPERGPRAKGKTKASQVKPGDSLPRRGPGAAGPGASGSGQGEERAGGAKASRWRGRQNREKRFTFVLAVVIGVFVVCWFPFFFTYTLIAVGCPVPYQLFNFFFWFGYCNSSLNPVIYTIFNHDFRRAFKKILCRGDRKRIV
# [4] = molecular target: D(2) dopamine receptor (Homo sapiens, UniProt P14416); test: Displacement of [3H]-raclopride from human D2L receptor expressed in HEK293 cell membranes after 1 hr by Microbeta scintillation counting method
# [5] = molecular target: T3, Adrenergic receptor alpha-1 (Rattus norvegicus, UniProt P15823+P23944+P43140); test: Displacement of [3H]-prazosin from alpha1-adrenergic receptor in rat brain cortex after 30 mins by Microbeta scintillation counting method
# T3 sequence (P15823 whole entry): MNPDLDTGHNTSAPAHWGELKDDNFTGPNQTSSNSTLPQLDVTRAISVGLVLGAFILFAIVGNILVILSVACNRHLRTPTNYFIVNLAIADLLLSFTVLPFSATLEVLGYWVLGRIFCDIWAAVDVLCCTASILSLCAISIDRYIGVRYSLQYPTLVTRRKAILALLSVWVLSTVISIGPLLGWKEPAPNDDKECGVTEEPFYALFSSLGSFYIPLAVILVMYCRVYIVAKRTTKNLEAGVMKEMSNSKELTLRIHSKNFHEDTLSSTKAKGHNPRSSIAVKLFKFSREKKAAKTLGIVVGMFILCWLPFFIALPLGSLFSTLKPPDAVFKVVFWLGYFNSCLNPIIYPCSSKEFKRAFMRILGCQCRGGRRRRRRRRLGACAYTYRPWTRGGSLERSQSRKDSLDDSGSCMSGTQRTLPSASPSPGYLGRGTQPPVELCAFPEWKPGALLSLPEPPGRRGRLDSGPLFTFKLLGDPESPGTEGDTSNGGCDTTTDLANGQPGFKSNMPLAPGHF
# T3 sequence (P23944 whole entry): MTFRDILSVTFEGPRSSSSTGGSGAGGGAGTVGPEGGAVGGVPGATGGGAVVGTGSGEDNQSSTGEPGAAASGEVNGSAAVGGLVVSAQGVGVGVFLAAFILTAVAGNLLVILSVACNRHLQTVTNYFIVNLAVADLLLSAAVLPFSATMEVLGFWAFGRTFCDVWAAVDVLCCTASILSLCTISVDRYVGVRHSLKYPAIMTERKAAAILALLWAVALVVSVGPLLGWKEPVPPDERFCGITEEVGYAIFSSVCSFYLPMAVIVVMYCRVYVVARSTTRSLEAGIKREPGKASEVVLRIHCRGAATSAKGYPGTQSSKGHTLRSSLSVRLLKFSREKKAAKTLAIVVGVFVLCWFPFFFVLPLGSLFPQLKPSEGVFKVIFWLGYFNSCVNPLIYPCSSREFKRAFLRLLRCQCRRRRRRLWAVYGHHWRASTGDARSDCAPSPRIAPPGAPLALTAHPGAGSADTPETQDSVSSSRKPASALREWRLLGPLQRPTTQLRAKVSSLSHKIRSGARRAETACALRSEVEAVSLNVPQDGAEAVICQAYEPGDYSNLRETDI
# T3 sequence (P43140 whole entry): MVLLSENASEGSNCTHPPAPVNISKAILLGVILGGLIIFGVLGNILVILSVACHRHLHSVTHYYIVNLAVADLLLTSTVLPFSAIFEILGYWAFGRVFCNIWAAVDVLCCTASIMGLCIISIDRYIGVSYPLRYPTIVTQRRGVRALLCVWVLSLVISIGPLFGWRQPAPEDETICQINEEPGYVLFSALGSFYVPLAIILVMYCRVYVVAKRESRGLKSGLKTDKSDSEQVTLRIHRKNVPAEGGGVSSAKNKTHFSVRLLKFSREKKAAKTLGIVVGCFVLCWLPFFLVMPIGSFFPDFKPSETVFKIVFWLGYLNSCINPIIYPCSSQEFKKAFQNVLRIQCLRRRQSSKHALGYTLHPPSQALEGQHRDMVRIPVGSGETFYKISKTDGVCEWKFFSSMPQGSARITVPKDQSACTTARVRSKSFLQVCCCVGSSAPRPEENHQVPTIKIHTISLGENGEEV
# [6] = system: Mus musculus; test: Effect on spontaneous locomotor activity in Swiss albino mouse at 20 mg/kg, ip administered 60 mins prior to test and measured for 3 to 6 mins; type: ADME, organism-based; conditions: in vivo
# In short: (§1)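 Male Swiss Albino mice given compound or vehicle (1% Tween 80, 10 ml/kg) i.p. 60 min before test. Each mouse placed alone in a cage for 30 min habituation. Ambulation (photobeam channel crossings) then recorded over a 3–6 min session. Means ± SEM.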
# [7] = organism: Homo sapiens; test: Selectivity ratio of Ki for human D2L receptor expressed in HEK293 cell membranes to Ki for human 5HT7BR expressed in HEK293 cell membranes; type: cell-based
# In short: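 Membranes from HEK293 cells stably expressing human 5-HT1A, 5-HT7b or D2L receptors. Buffers all 50 mM Tris HCl with 4 mM MgCl2 and 0.1% ascorbate. 5-HT1A: 0.1 mM EDTA, 10 µM pargyline, 2.5 nM [3H]-8-OH-DPAT, room temperature. 5-HT7b: 10 µM pargyline, 0.8 nM [3H]-5-CT, 37°C. D2L: EDTA, NaCl, KCl, CaCl2, 2.5 nM [3H]-raclopride, 37°C. Incubation 1 h; nonspecific binding 10 µM 5-HT (haloperidol for D2L). Seven concentrations (10^-10–10^-4 M) in triplicate; filtration; Ki by Cheng-Prusoff; at least two experiments.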
# [8] = system: Mus musculus; test: Anxiolytic-like activity in Swiss albino mouse assessed as number of punished crossings at 40 mg/kg, ip administered 60 mins prior to test and measured post 3 secs of electric shock by four-plate test (reference value: 3.8 to 4 /min); type: functional
# [9] = system: Mus musculus; test: Anxiolytic-like activity in Swiss albino mouse assessed as number of punished crossings at 20 mg/kg, ip administered 60 mins prior to test and measured post 3 secs of electric shock by four-plate test (reference value: 3.8 to 4 /min); type: functional
# [10] = system: Mus musculus; test: Antidepressant like activity in Swiss albino mouse assessed as decrease in immobility time at 20 mg/kg, ip administered 60 mins prior to test and measured last 4 mins of 6 mins test by forced swimming test relative to control; type: functional; design: scale not given: the % may be the effect or the level left
# [11] = system: Mus musculus; test: Antidepressant like activity in Swiss albino mouse assessed as immobility time at 20 mg/kg, ip administered 60 mins prior to test and measured last 4 mins of 6 mins test by forced swimming test (reference value: 159.78 to 183.56 secs); type: functional
# [12] = molecular target: Beta-1 adrenergic receptor (Rattus norvegicus, UniProt P18090); test: Displacement of [3H]-CGP-12177 from beta1-adrenergic receptor in rat brain cortex after 1 hr by Microbeta scintillation counting method
# [13] = system: Mus musculus; test: Antidepressant like activity in Swiss albino mouse assessed as immobility time at 5 mg/kg, ip administered 60 mins prior to test and measured last 4 mins of 6 mins test by forced swimming test (reference value: 159.78 to 183.56 secs); type: functional
# [14] = system: Mus musculus; test: Antidepressant like activity in Swiss albino mouse assessed as immobility time at 10 mg/kg, ip administered 60 mins prior to test and measured last 4 mins of 6 mins test by forced swimming test (reference value: 159.78 to 183.56 secs); type: functional
# [15] = system: Mus musculus; test: Anxiolytic-like activity in Swiss albino mouse assessed as number of punished crossings at 10 mg/kg, ip administered 60 mins prior to test and measured post 3 secs of electric shock by four-plate test (reference value: 3.8 to 4 /min); type: functional
# [16] = system: Mus musculus; test: Anxiolytic-like activity in Swiss albino mouse assessed as number of punished crossings at 5 mg/kg, ip administered 60 mins prior to test and measured post 3 secs of electric shock by four-plate test (reference value: 3.8 to 4 /min); type: functional
# [17] = system: Mus musculus; test: Effect on spontaneous locomotor activity in Swiss albino mouse at 10 mg/kg, ip administered 60 mins prior to test and measured for 3 to 6 mins; type: ADME, organism-based; conditions: in vivo; in short: as §1
# Sequence of D(2) dopamine receptor (P14416 whole entry): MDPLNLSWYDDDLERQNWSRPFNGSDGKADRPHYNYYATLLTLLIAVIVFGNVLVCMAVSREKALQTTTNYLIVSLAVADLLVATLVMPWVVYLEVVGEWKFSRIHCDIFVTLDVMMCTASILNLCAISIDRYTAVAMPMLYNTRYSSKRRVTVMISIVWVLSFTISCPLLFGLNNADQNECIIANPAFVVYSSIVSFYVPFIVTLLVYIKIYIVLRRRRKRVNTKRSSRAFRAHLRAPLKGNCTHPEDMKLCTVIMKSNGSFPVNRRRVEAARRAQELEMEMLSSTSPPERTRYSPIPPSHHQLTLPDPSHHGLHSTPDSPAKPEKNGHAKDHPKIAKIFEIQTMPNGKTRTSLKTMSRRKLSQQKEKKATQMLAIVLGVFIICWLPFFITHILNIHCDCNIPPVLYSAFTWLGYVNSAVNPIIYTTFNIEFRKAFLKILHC
# Sequence of 5-hydroxytryptamine receptor 7 (P34969 whole entry): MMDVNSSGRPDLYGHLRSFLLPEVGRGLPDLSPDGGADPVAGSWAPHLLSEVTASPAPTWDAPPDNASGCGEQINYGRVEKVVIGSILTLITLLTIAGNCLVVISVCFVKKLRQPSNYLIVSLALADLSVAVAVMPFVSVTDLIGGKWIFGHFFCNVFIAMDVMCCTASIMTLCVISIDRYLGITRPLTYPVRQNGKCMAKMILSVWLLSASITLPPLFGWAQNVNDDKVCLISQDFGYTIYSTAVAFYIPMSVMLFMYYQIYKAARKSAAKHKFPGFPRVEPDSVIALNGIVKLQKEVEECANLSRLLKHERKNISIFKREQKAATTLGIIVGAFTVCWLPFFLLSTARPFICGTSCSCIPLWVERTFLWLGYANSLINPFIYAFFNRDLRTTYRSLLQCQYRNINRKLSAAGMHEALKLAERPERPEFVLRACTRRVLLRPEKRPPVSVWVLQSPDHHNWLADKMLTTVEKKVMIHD
# Sequence of Beta-1 adrenergic receptor (P18090 whole entry): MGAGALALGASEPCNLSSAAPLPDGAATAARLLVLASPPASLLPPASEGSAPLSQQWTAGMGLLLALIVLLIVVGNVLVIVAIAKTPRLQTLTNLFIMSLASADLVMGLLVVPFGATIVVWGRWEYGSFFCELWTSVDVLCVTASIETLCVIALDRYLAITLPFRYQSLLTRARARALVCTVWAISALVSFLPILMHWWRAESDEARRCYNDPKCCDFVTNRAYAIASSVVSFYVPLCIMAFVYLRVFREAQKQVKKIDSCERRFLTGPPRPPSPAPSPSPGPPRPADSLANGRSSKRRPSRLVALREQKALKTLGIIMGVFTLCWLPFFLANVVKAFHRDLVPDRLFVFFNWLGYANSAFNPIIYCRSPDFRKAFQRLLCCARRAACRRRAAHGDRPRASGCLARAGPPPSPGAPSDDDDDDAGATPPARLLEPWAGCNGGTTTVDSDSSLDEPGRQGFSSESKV
Ki [1],Ki [2],Ki [3],Ki [4],Ki [5],Ki [12],Structure (SMILES),further results
0.02 µM,0.109 µM,> 10 µM,0.366 µM,0.268 µM,,COc1ccccc1N1CCN(CC(O)CN2C(=O)NC(C)(c3ccc(Cl)cc3)C2=O)CC1.Cl (racemic),
0.012 µM,0.585 µM,,1.69 µM,0.278 µM,> 10 µM,CC1(c2ccccc2)NC(=O)N(CC(O)CN2CCN(c3ccccc3C#N)CC2)C1=O.Cl (racemic),Activity [6]: Non-Toxic; Ratio Ki [7]: 140 to 190; Activity [8]: 5.2 min⁻¹; Activity [9]: 4.9 min⁻¹; Activity [10]: 80%; Time [11]: 34.44 s; Time [13]: 141.22 s; Time [14]: 134.57 s; Activity [15]: 3.3 min⁻¹
1.2 µM,0.341 µM,,0.534 µM,,,N#Cc1ccccc1N1CCN(CC(O)CN2C(=O)NC(c3ccccc3)(c3ccccc3)C2=O)CC1 (racemic),
0.008 µM,0.099 µM,> 10 µM,0.601 µM,0.53 µM,,CC1(c2ccc(Cl)cc2)NC(=O)N(CC(O)CN2CCN(C(c3ccccc3)c3ccccc3)CC2)C1=O.Cl (racemic),
0.01 µM,0.421 µM,,1.03 µM,0.308 µM,> 10 µM,COc1ccccc1N1CCN(CC(O)CN2C(=O)NC(C)(c3ccccc3)C2=O)CC1.Cl (racemic),Activity [6]: Non-Toxic; Activity [9]: 4.3 min⁻¹; Time [11]: 66.11 s; Activity [16]: 3 min⁻¹; Time [13]: 182.89 s; Activity [17]: Non-Toxic; Time [14]: 121.38 s; Activity [15]: 4.7 min⁻¹
0.566 µM,0.197 µM,,0.497 µM,,,COc1ccccc1N1CCN(CC(O)CN2C(=O)NC(c3ccccc3)(c3ccccc3)C2=O)CC1 (racemic),
,0.219 µM,,,,,COc1ccc(C2(C)NC(=O)N(CC(O)CN3CCN(c4ccccc4C#N)CC3)C2=O)cc1 (racemic),
0.05 µM,0.184 µM,,0.876 µM,,,COc1ccccc1N1CCN(CC(O)CN2C(=O)NC(C)(c3ccc(C)cc3)C2=O)CC1 (racemic),
0.006 µM,0.19 µM,> 5 µM,0.303 µM,0.5 µM,> 10 µM,CCOc1ccccc1N1CCN(CC(O)CN2C(=O)NC(C)(c3ccccc3)C2=O)CC1.Cl (racemic),
